# Measured values from ChEMBL document CHEMBL1123510, “Investigation of the structural requirements for the kappa-selective opioid receptor antagonist, 6 beta,6 beta'-[ethylenebis(oxyethyleneimino)]bis[17-(cyclopropylmethyl)- 4,5 alpha-epoxymorphinan-3,14-diol] (TENA)” (J Med Chem, 1986).
# Legend:
# Assay type in all cases: functional
# Cavia porcellus [1] = organism: Cavia porcellus; assay: Inhibitory concentration of compound was measured in muscle of the guinea pig ileum; settings: Muscle tissue
# In short: (§1)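 Electrically stimulated longitudinal muscle of guinea pig ileum; agonist IC50 for inhibition of the twitch, with potency expressed relative to a control morphine IC50 run in the same preparation.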
# Cavia porcellus [2] = organism: Cavia porcellus; assay: Inhibitory concentration of morphine was measured in muscle of the guinea pig ileum; settings: Muscle tissue; in short: as §1
# Cavia porcellus [3] = organism: Cavia porcellus; assay: The agonist potency of compound was determined relative to control morphine IC50; in short: as §1
# [4] = Ratio of IC50 of ethylketazocine (EK) in the presence of compound to IC50 of ethylketazocine in the absence of compound
# In short: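 Guinea pig ileum longitudinal muscle, electrically stimulated; the kappa agonist ethylketazocine (EK) was run with and without the test antagonist, given at 20 nM or 2 nM depending on the compound. The IC50 ratio is EK IC50 with antagonist over EK IC50 alone.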
SMILES,IC50 (Cavia porcellus [1]) [nM],IC50 (Cavia porcellus [2]) [nM],Relative potency (Cavia porcellus [3]),IC50 ratio [4]
NCCOCCOCCN[C@@H]1CC[C@@]2(O)C3Cc4ccc(O)c5c4C2(CCN3CC2CC2)[C@H]1O5 (some centres not stated),21.1,123,5.8,1.1
Oc1ccc2c3c1O[C@H]1[C@H](NCCOCCOCCNCc4ccccc4)CC[C@@]4(O)C(C2)N(CC2CC2)CCC314 (some centres not stated),206,107,5.2,3.1
N=C(N)NCCOCCOCCN[C@@H]1CC[C@@]2(O)C3Cc4ccc(O)c5c4C2(CCN3CC2CC2)[C@H]1O5.O=S(=O)(O)O (some centres not stated),11.4,104,9.1,1
